Laboratory results: ChEMBL document CHEMBL5376013, “Design, synthesis and biological evaluation of novel morpholinopyrimidine-5-carbonitrile derivatives as dual PI3K/mTOR inhibitors” (RSC Med Chem, 2024)

Experiments:
[1] = test system: HL-60; assay: Antitumor activity against human HL-60 cells assessed as growth inhibition at 10 uM relative to control; format: functional; details: read-out: GI
Procedure, shortened: (§1)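 After drug addition, plates were incubated 48 h at 37 °C under 5% CO2. Adherent cells were fixed with cold TCA (10% final, 60 min, 4 °C) and suspension cells with 16% final TCA. Staining used 0.4% SRB in 1% acetic acid, solubilized in 10 mM trizma, read at A515. Percent growth was calculated from time-zero, control and treated absorbances.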

[2] = test system: SR; assay: Antitumor activity against human SR cells assessed as growth inhibition at 10 uM relative to control; format: functional; details: read-out: GI
Procedure, shortened: (§2)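 Drug exposure 48 h at 37 °C, 5% CO2. Adherent cells fixed with cold TCA (10% final), suspension cells with TCA (16% final). Stained with 0.4% SRB in 1% acetic acid, dissolved in 10 mM Tris, A515. Growth relative to time-zero and untreated control.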

[3] = test system: A549; assay: Antitumor activity against human A549 cells assessed as growth inhibition at 10 uM relative to control; format: functional; details: read-out: GI; procedure, shortened: as §1
[4] = test system: HOP-62; assay: Antitumor activity against human HOP-62 cells assessed as growth inhibition at 10 uM relative to control; format: functional; details: read-out: GI; procedure, shortened: as §1
[5] = test system: HOP-92; assay: Antitumor activity against human HOP-92 cells assessed as growth inhibition at 10 uM relative to control; format: functional; details: read-out: GI; procedure, shortened: as §1
[6] = test system: NCI-H460; assay: Antitumor activity against human NCI-H460 cells assessed as growth inhibition at 10 uM relative to control; format: functional; details: read-out: GI; procedure, shortened: as §1
[7] = test system: HCC 2998; assay: Antitumor activity against human HCC 2998 cells assessed as growth inhibition at 10 uM relative to control; format: functional; details: read-out: GI; procedure, shortened: as §1
[8] = test system: SF-295; assay: Antitumor activity against human SF-295 cells assessed as growth inhibition at 10 uM relative to control; format: functional; details: read-out: GI; procedure, shortened: as §1
[9] = test system: IGROV-1; assay: Antitumor activity against human IGROV-1 cells assessed as growth inhibition at 10 uM relative to control; format: functional; details: read-out: GI; procedure, shortened: as §1
[10] = test system: OVCAR-4; assay: Antitumor activity against human OVCAR-4 cells assessed as growth inhibition at 10 uM relative to control; format: functional; details: read-out: GI; procedure, shortened: as §1
[11] = test system: UO-31; assay: Antitumor activity against human UO-31 cells assessed as growth inhibition at 10 uM relative to control; format: functional; details: read-out: GI; procedure, shortened: as §2
[12] = test system: MDA-MB-231; assay: Antitumor activity against human MDA-MB-231 cells assessed as growth inhibition at 10 uM relative to control; format: functional; details: read-out: GI; procedure, shortened: as §1
[13] = test system: Hs-578T; assay: Antitumor activity against human Hs-578T cells assessed as growth inhibition at 10 uM relative to control; format: functional; details: read-out: GI; procedure, shortened: as §1
[14] = test system: MDA-MB-468; assay: Antitumor activity against human MDA-MB-468 cells assessed as growth inhibition at 10 uM relative to control; format: functional; details: read-out: GI; procedure, shortened: as §1
[15] = Cytotoxicity against human PCS-800-011 cells assessed as inhibition of cell growth by MTT assay; format: toxicity, cell-based
[16] = target: Phosphatidylinositol 4,5-bisphosphate 3-kinase catalytic subunit alpha isoform (Homo sapiens, UniProt P42336); assay: Inhibition of PI3Kalpha (unknown origin)
Sequence of Phosphatidylinositol 4,5-bisphosphate 3-kinase catalytic subunit alpha isoform (P42336 whole entry, canonical isoform): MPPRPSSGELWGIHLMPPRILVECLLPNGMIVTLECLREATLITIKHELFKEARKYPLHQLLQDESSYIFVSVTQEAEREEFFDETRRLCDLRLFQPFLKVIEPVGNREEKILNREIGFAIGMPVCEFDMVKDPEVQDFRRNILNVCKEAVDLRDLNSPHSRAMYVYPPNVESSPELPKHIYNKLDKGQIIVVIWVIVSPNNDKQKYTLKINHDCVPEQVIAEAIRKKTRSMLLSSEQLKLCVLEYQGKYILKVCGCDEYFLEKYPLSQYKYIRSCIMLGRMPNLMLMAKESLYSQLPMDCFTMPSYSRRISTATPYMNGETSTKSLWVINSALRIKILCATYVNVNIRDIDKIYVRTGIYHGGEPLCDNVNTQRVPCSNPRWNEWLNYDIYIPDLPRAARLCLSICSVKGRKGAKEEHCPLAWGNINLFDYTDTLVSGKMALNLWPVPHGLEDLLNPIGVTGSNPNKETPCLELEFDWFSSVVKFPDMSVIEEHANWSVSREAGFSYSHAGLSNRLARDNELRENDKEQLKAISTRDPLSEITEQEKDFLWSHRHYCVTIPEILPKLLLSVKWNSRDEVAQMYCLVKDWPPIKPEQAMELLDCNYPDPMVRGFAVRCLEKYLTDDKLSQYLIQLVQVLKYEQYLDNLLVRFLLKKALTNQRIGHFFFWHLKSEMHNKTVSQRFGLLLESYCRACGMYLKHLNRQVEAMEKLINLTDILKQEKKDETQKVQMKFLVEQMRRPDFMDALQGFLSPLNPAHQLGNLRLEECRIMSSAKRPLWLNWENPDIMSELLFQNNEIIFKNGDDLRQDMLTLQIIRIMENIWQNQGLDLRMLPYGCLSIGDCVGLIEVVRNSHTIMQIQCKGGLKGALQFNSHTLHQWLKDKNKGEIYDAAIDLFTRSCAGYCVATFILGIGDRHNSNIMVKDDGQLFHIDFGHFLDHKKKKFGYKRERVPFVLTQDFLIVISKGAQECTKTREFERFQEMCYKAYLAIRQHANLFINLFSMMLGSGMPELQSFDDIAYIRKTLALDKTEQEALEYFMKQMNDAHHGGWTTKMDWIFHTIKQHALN
Procedure, shortened: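 Inhibitor preincubated 10 min before PIP2 substrate in kinase reaction buffer (25 µl final), 1 h reaction. Product detected by competition with biotinylated PIP3 for GRP1, with SA-HRP and TMB colour.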

[17] = target: T1, Serine/threonine-protein kinase mTOR (Homo sapiens, UniProt P42345); assay: Inhibition of mTOR (unknown origin) incubated for 1 hr by ELISA analysis
Procedure, shortened: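 Glutathione-coated plate loaded with mTOR substrate (1 h, room temperature). mTOR with compound in 2X kinase assay buffer, 30 min at 30 °C, then stop solution. Phospho-p70S6K-T389 detected by primary antibody, then HRP conjugate (1 h each), TMB, A450 with 540 or 595 nm reference.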

[18] = test system: SR; assay: Induction of cell cycle arrest in human SR cells assessed as accumulation of cells at pre-G phase incubated for 24 hrs by PI staining based flow cytometry analysis (reference value: 1.39%); format: functional
[19] = test system: SR; assay: Induction of cell cycle arrest in human SR cells assessed as accumulation of cells at G1 phase incubated for 24 hrs by PI staining based flow cytometry analysis (reference value: 53.01%); format: functional
[20] = test system: SR; assay: Induction of cell cycle arrest in human SR cells assessed as accumulation of cells at G2/M phase incubated for 24 hrs by PI staining based flow cytometry analysis (reference value: 8.57%); format: functional
[21] = test system: SR; assay: Induction of cell cycle arrest in human SR cells assessed as accumulation of cells at S phase incubated for 24 hrs by PI staining based flow cytometry analysis (reference value: 38.42%); format: functional
[22] = test system: SR; assay: Induction of cell cycle arrest in human SR cells assessed as cell aggregates incubated for 24 hrs by PI staining based flow cytometry analysis (reference value: 1.47%); format: functional
[23] = test system: SR; assay: Induction of cell cycle arrest in human SR cells assessed as cell debris incubated for 24 hrs by PI staining based flow cytometry analysis (reference value: 1.93%); format: functional
[24] = test system: SR; assay: Induction of apoptosis in human SR cells assessed as early apoptotic cells incubated for 24 hrs by AnnexinV-FITC/propidium iodide staining based flow cytometry (Rvb =0.29%); format: functional
[25] = test system: SR; assay: Induction of apoptosis in human SR cells assessed as late apoptotic cells incubated for 24 hrs by AnnexinV-FITC/propidium iodide staining based flow cytometry (Rvb =0.18%); format: functional
[26] = test system: SR; assay: Induction of apoptosis in human SR cells assessed as necrotic cells incubated for 24 hrs by AnnexinV-FITC/propidium iodide staining based flow cytometry (Rvb =0.92%); format: functional
[27] = test system: SR; assay: cells; details: Homo sapiens
[28] = target: T1, Serine/threonine-protein kinase mTOR; assay: Inhibition of mTOR in human SR cells by Western blot analysis; format: cell-based

Row | SMILES | IC50 [27] [nM] | inhibition of growth at 10 µM [1] [%] | inhibition of growth at 10 µM [2] [%] | inhibition of growth at 10 µM [3] [%] | inhibition of growth at 10 µM [4] [%] | inhibition of growth at 10 µM [5] [%] | inhibition of growth at 10 µM [6] [%] | inhibition of growth at 10 µM [7] [%] | inhibition of growth at 10 µM [8] [%] | inhibition of growth at 10 µM [9] [%] | inhibition of growth at 10 µM [10] [%] | inhibition of growth at 10 µM [11] [%] | inhibition of growth at 10 µM [12] [%] | inhibition of growth at 10 µM [13] [%] | inhibition of growth at 10 µM [14] [%] | further results
1 | CSc1nc(-c2ccc(Cl)cc2)c(C#N)c(N2CCOCC2)n1 |  | < 1 | 22.7 | 10.8 | 15.7 | 21.1 | < 1 | < 1 | < 1 | 11.8 | 18.2 | 27.1 | < 1 | < 1 | < 1 | 
2 | N#Cc1c(-c2ccc(Cl)cc2)nc(N/N=C/c2cccc(F)c2)nc1N1CCOCC1 |  | < 1 | < 1 | < 1 | 10.3 | < 1 | < 1 | < 1 | < 1 | 17.4 | < 1 | 37.5 | < 1 | < 1 | < 1 | 
3 | N#Cc1c(-c2ccc(Cl)cc2)nc(N/N=C2/C(=O)Nc3ccc(Cl)cc32)nc1N1CCOCC1 |  | < 1 | < 1 | < 1 | < 1 | 10.5 | < 1 | < 1 | < 1 | < 1 | < 1 | 32.5 | 17.1 | < 1 | < 1 | 

Continued, in another order:

Row | IC50 [27] [nM] | SMILES | inhibition of growth at 10 µM [1] [%] | inhibition of growth at 10 µM [2] [%] | inhibition of growth at 10 µM [3] [%] | inhibition of growth at 10 µM [4] [%] | inhibition of growth at 10 µM [5] [%] | inhibition of growth at 10 µM [6] [%] | inhibition of growth at 10 µM [7] [%] | inhibition of growth at 10 µM [8] [%] | inhibition of growth at 10 µM [9] [%] | inhibition of growth at 10 µM [10] [%] | inhibition of growth at 10 µM [11] [%] | inhibition of growth at 10 µM [12] [%] | inhibition of growth at 10 µM [13] [%] | inhibition of growth at 10 µM [14] [%] | further results
4 | 90 | N#Cc1c(-c2ccc(Cl)cc2)nc(N/N=C/c2cccc(O)c2)nc1N1CCOCC1 | 33.4 | 95.3 | 27.3 | 21.2 | 36.7 | 22.1 | < 1 | < 1 | 35.1 | < 1 | 64.3 | < 1 | 10.6 | 12.6 | IC50 [15]: 44500 nM; IC50 [16]: 1270 nM; IC50 [17]: 2850 nM; Activity [18]: 31.4%; Activity [19]: 39.28%; Activity [20]: 33.77%; Activity [21]: 26.95%; Activity [22]: 1.61%; Activity [23]: 2.24%; Activity [24]: 2.61%; Activity [25]: 19.19%; Activity [26]: 9.61%
5 | 350 | COc1cc(/C=N/Nc2nc(-c3ccc(Cl)cc3)c(C#N)c(N3CCOCC3)n2)cc(OC)c1OC | 40.8 | 85.6 | 41.4 | 10.2 | 59.1 | 46.2 | < 1 | 13.8 | 39.1 | 11.2 | 67 | 27.8 | 14.4 | 32.1 | 
6 | 770 | N#Cc1c(-c2ccc(Cl)cc2)nc(N/N=C/c2ccc[nH]2)nc1N1CCOCC1 | 97.7 | 68.8 | 45.6 | 58.4 | 31.1 | 63.3 | < 1 | 41.6 | 32.6 | 25.9 | 85.2 | 20.3 | < 1 | 21.8 | 
7 | 100 | N#Cc1c(-c2ccc(Cl)cc2)nc(N/N=C/c2cccc(Cl)c2)nc1N1CCOCC1 | 28.5 | 91.3 | 18.1 | < 1 | 10.7 | < 1 | < 1 | < 1 | 24.8 | < 1 | 46.5 | < 1 | < 1 | 14.9 | IC50 [15]: 17500 nM; IC50 [16]: 170 nM; IC50 [17]: 830 nM; Activity [18]: 44.26%; Activity [19]: 32.95%; Activity [20]: 37.64%; Activity [21]: 29.41%; Activity [22]: 1.51%; Activity [23]: 1.96%; Activity [24]: 3.54%; Activity [25]: 27.96%; Activity [26]: 12.76%; IC50 [28]: 103 nM
